# Data taken from ChEMBL document CHEMBL4402564, “Synthetic Lethality in Pancreatic Cancer: Discovery of a New RAD51-BRCA2 Small Molecule Disruptor That Inhibits Homologous Recombination and Synergizes with Olaparib” (J Med Chem, 2020).
# Active and inactive are the calls of the source. No cut-off for these calls is given here.
# Target: T1, DNA repair protein RAD51 homolog 1 (Homo sapiens, UniProt Q06609)
# T1 sequence (Q06609 whole entry): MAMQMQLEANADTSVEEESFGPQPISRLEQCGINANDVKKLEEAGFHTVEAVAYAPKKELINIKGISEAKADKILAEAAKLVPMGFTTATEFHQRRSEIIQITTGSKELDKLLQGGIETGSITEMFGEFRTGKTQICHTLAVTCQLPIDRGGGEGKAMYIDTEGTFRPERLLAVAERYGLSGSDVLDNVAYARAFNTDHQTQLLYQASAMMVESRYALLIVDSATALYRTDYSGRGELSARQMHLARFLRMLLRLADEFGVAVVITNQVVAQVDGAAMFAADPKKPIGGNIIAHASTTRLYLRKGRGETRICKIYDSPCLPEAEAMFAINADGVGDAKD
# Assay: Inhibition of biotinylated BRC4 peptide binding to His-tagged human RAD51 expressed in Escherichia coli Rosetta(DE3) pLysS cells assessed as BRC4-RAD51 protein -protein interaction by competitive ELISA
# Procedure, shortened: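 Biotinylated BRC4 peptide coated onto wells, washed with PBS/0.05% Tween-20, blocked with 1% BSA/PBST, then hybridized overnight with human RAD51. Compounds tested at 0.01–100 μM in triplicate with 1% DMSO constant. Bound RAD51 detected with anti-RAD51 and HRP secondary antibody, TMB colorimetric signal quenched with 1 M HCl. EC50 ± SD reported.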
row,SMILES,EC50
1,COc1ccc(C2CC(c3c(-c4ccccc4)c4ccccc4[nH]c3=O)=NN2C(=O)CCC(=O)O)cc1 (racemic),Not Active
2,O=C(O)CCC(=O)N1N=C(c2c(-c3ccccc3)c3ccccc3[nH]c2=O)CC1c1ccc(Cl)cc1 (racemic),Not Active
3,O=C(O)CCC(=O)N1N=C(c2c(O)nc3ccc(Cl)cc3c2-c2ccccc2)CC1c1ccco1 (racemic),Not Active
4,O=C(O)CCC(=O)N1N=C(c2c(-c3ccccc3)c3ccccc3[nH]c2=O)CC1c1ccc(Br)cc1 (racemic),Not Active
5,CC(=O)N1N=C(c2c(-c3ccccc3)c3cc(Cl)ccc3[nH]c2=O)CC1c1ccc(C(F)(F)F)cc1 (racemic),Not Active
6,O=C(O)CCC(=O)N1N=C(c2c(-c3ccccc3)c3cc(Cl)ccc3[nH]c2=O)CC1c1ccc2nn(C3CCCCC3)cc2c1 (racemic),Not Active
7,O=C(O)CCC(=O)N1N=C(c2c(-c3ccccc3)c3ccccc3[nH]c2=O)CC1c1ccc(F)cc1 (racemic),Not Active
8,O=C(O)CCC(=O)N1N=C(c2c(-c3ccccc3)c3cc(Cl)ccc3[nH]c2=O)CC1c1ccc2c(cnn2C2CCCCC2)c1 (racemic),Not Active
9,CC(=O)N1N=C(c2c(-c3ccccc3)c3cc(Cl)ccc3[nH]c2=O)CC1c1ccco1 (racemic),Not Active
10,NC(=O)CCC(=O)N1N=C(c2c(-c3ccccc3)c3cc(Cl)ccc3[nH]c2=O)CC1c1ccc(F)cc1 (racemic),Not Active
11,CS(=O)(=O)NCCC(=O)N1N=C(c2c(-c3ccccc3)c3cc(Cl)ccc3[nH]c2=O)CC1c1ccc(F)cc1 (racemic),Not Active
12,COc1ccc(C2CC(c3c(-c4ccccc4)c4cc(Cl)ccc4[nH]c3=O)=NN2C(=O)CCC(=O)O)cc1F (racemic),Not Active
13,CCCn1ncc2cc(C3CC(c4c(-c5ccccc5)c5cc(Cl)ccc5[nH]c4=O)=NN3C(=O)CCC(=O)O)ccc21 (racemic),Not Active
14,COc1ccc(C2CC(c3c(O)nc4ccc(Cl)cc4c3-c3ccccc3)=NN2C(=O)CCC(=O)O)cc1 (racemic),Not Active
15,COC(=O)CCC(=O)N1N=C(c2c(-c3ccccc3)c3cc(Cl)ccc3[nH]c2=O)CC1c1ccc(F)cc1 (racemic),Not Active
16,NCCC(=O)N1N=C(c2c(-c3ccccc3)c3cc(Cl)ccc3[nH]c2=O)CC1c1ccc(F)cc1 (racemic),Not Active
17,CC(C)(C)c1ccc(C2CC(c3c(-c4ccccc4)c4cc(Cl)ccc4[nH]c3=O)=NN2C(=O)CCC(=O)O)cc1 (racemic),Not Active
18,O=C(O)CCC(=O)N1N=C(c2c(-c3ccccc3)c3ccccc3[nH]c2=O)CC1c1cccc(Br)c1 (racemic),Not Active
19,O=C(O)CCC(=O)N1N=C(c2c(-c3ccccc3)c3ccccc3[nH]c2=O)CC1c1ccc(C(F)(F)F)cc1 (racemic),Not Active
20,CCCn1cc2cc(C3CC(c4c(-c5ccccc5)c5cc(Cl)ccc5[nH]c4=O)=NN3C(=O)CCC(=O)O)ccc2n1 (racemic),Not Active

# Target: T2, DNA repair protein RAD51 homolog 1 (Homo sapiens) (UniProt Q06609)
# T2 sequence (whole entry): T1 sequence (Q06609 whole entry)
# Assay: Inhibition of RAD51 interaction in human BxPC3 cells assessed as inhibition of homologous recombination incubated for 5 hrs by RT-PCR analysis
# Format: cell-based
# Procedure, shortened: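 Commercial two-plasmid recombination assay in BxPC-3 cells, with compound applied at different doses for 5 h simultaneously with plasmid transfection. Tested up to 40 μM, limited by solubility. Dose giving 50% HR inhibition estimated by polynomial regression.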
row,SMILES,inhibition
1,Cn1ccc2cc(C3CC(c4c(-c5ccccc5)c5cc(Cl)ccc5[nH]c4=O)=NN3C(=O)CCC(=O)O)ccc21 (racemic),inactive
2,CCCn1ncc2cc(C3CC(c4c(-c5ccccc5)c5cc(Cl)ccc5[nH]c4=O)=NN3C(C)=O)ccc21 (racemic),inactive
3,O=C(O)CCC(=O)N1N=C(c2c(-c3ccccc3)c3cc(Cl)ccc3[nH]c2=O)CC1c1ccc(Br)cc1 (racemic),inactive
4,CC(=O)N1N=C(c2c(-c3ccccc3)c3cc(Cl)ccc3[nH]c2=O)CC1c1ccc2c(ccn2C)c1 (racemic),inactive
5,CC(=O)N1N=C(c2c(-c3ccccc3)c3cc(Cl)ccc3[nH]c2=O)CC1c1ccc(C(C)(C)C)cc1 (racemic),inactive
6,CCC(=O)N1N=C(c2c(-c3ccccc3)c3cc(Cl)ccc3[nH]c2=O)CC1c1ccc(Cl)cc1 (racemic),inactive
7,CCC(=O)N1N=C(c2c(-c3ccccc3)c3cc(Cl)ccc3[nH]c2=O)CC1c1ccc(Br)cc1 (racemic),inactive
8,CCn1cc2cc(-c3ccc(C4CC(c5c(-c6ccccc6)c6cc(Cl)ccc6[nH]c5=O)=NN4C(=O)CCC(=O)O)cc3)ccc2n1 (racemic),inactive

# Test system: CAPAN-1
# Assay: Induction of DNA damage in BRCA2 defective human Capan1 cells assessed as increase in gamma-H2AX labelling […] hrs by immunofluorescence microscopic analysis
# Format: functional, cell-based
# Procedure, shortened: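 Cells exposed 48 h to 20 μM disruptor alone or with 10 μM olaparib, in medium with 0.6% DMSO. Nuclear γ-H2AX foci visualized by immunofluorescence and percentage of labeled nuclei scored. BxPC-3 (functional BRCA2) and Capan-1 (BRCA2-defective) cultures in RPMI 1640 with 10% FBS.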
row,SMILES,Activity
1,O=C(c1cc(Cc2n[nH]c(=O)c3ccccc23)ccc1F)N1CCN(C(=O)C2CC2)CC1,Active

# Test system: BXPC-3
# Assay: Antiproliferative activity against human BxPC3 cells after 72 hrs in presence of olaparib by CellTiter-Glo luminescent cell viability assay
# Format: functional, cell-based
# Procedure, shortened: (§1)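 BxPC-3 cells grown in RPMI 1640 with 10% FBS, penicillin/streptomycin and 2 mM glutamine. Disruptor given alone or with 10 μM olaparib in medium containing 0.6% DMSO, with the same DMSO in controls. Viability read at 72 h, measured alongside cell death.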
row,SMILES,Activity
1,O=C(O)CCC(=O)N1N=C(c2c(-c3ccccc3)c3cc(Cl)ccc3[nH]c2=O)CC1c1ccc(-c2ccc(Br)cc2)cc1 (racemic),inactive
2,CCCn1ncc2cc(C3CC(c4c(-c5ccccc5)c5cc(Cl)ccc5[nH]c4=O)=NN3C(C)=O)ccc21 (racemic),inactive
3,CC(=O)N1N=C(c2c(-c3ccccc3)c3cc(Cl)ccc3[nH]c2=O)CC1c1ccc(Cl)cc1 (racemic),inactive
4,O=C(O)CCC(=O)N1N=C(c2c(-c3ccccc3)c3cc(Cl)ccc3[nH]c2=O)CC1c1ccc(Br)cc1 (racemic),inactive
5,CCn1ccc2cc(C3CC(c4c(-c5ccccc5)c5cc(Cl)ccc5[nH]c4=O)=NN3C(=O)CCC(=O)O)ccc21 (racemic),inactive
6,O=C(O)CCC(=O)N1N=C(c2c(-c3ccccc3)c3cc(Cl)ccc3[nH]c2=O)CC1c1ccc(-c2ccc(F)cc2)cc1 (racemic),inactive
7,CCC(=O)N1N=C(c2c(-c3ccccc3)c3cc(Cl)ccc3[nH]c2=O)CC1c1ccc(Cl)cc1 (racemic),inactive
8,CCC(=O)N1N=C(c2c(-c3ccccc3)c3cc(Cl)ccc3[nH]c2=O)CC1c1ccc(Br)cc1 (racemic),inactive

# Test system: BXPC-3
# Assay: Antiproliferative activity against human BxPC3 cells at 5 uM after 72 hrs in presence of olaparib by CellTiter-Glo luminescent cell viability assay
# Format: functional, cell-based
# Procedure, shortened: as §1
row,SMILES,Activity
1,Cn1ccc2cc(C3CC(c4c(-c5ccccc5)c5cc(Cl)ccc5[nH]c4=O)=NN3C(=O)CCC(=O)O)ccc21 (racemic),inactive

# Test system: BXPC-3
# Assay: Antiproliferative activity against human BxPC3 cells at 20 uM after 72 hrs in presence of olaparib by CellTiter-Glo luminescent cell viability assay
# Format: functional, cell-based
# Procedure, shortened: as §1
row,SMILES,Activity
1,CCn1cc2cc(-c3ccc(C4CC(c5c(-c6ccccc6)c6cc(Cl)ccc6[nH]c5=O)=NN4C(=O)CCC(=O)O)cc3)ccc2n1 (racemic),Active
